# Measurements as given in PMC2914798 (Biochimica et biophysica acta, 2010).
# [ ]: non-standard residue; d: D form. The star is where a group is joined. Dnp = O=[N+]([O-])c1ccc(*)c([N+](=O)[O-])c1; Mca = COc1ccc2c(CC(=O)*)cc(=O)oc2c1
# What was measured:
# Type in all cases: biochemical
# Cath D [1] = target: T1, Cath D (Homo sapiens, UniProt P07339); assay: Enzyme digestion and cleavage site identification, Cath D; conditions: high dose of Cath D, overnight hydrolysis; data not shown
# Cath E = target: T2, Cath E (Homo sapiens, UniProt P14091); assay: Michaelis-Menten kinetics of substrate e hydrolysis by Cath E; conditions: 6.8 nM Cath E, 50 mM sodium acetate pH 4.0, 10 minutes, 37 °C
# T2 sequence (P14091 54-396): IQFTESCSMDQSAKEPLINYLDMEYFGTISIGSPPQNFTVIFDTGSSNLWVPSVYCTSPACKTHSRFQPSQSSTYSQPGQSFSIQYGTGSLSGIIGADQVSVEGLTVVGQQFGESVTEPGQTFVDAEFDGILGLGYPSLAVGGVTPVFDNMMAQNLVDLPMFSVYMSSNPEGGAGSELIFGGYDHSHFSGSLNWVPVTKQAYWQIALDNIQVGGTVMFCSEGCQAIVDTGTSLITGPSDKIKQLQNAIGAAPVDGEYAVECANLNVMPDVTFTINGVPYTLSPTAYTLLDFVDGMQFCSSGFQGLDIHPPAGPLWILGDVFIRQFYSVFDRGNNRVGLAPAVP
# In short: (§1)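 Intramolecularly quenched Mca/Dnp FRET peptide, 5–100 µM, in 50 mM sodium acetate pH 4.0, with Cath E at 2.3, 4.5 or 6.8 nM, or Cath D up to 54 nM. Fluorescence (ex 340/em 405 nm) followed over 10 min. Initial velocity taken from the linear-phase slope. Vmax and Km from linear regression of the Hanes-Woolf plot (S/v vs S); kcat = Vmax/[Cath E]. Triplicate.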
# Cath D [2] = target: T1, Cath D; assay: Kinetics of substrate e hydrolysis by Cath D
# In short: as §1
# T1 sequence (P07339 65-412): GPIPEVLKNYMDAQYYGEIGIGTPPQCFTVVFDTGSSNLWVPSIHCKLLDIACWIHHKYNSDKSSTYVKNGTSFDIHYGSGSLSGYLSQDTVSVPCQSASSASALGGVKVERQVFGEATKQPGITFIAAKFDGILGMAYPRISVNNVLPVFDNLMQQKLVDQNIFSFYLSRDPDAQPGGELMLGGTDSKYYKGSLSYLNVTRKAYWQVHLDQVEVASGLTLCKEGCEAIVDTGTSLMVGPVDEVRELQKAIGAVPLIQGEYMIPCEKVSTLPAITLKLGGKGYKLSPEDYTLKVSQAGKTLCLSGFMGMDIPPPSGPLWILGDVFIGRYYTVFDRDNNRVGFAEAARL
substance,measurement,setting,value
Mca-AGFSLPAK(Dnp)[dR]-NH2 (SMILES COc1ccc2c(CC(=O)N[C@@H](C)C(=O)NCC(=O)N[C@@H](Cc3ccccc3)C(=O)N[C@@H](CO)C(=O)N[C@@H](CC(C)C)C(=O)N3CCC[C@H]3C(=O)N[C@@H](C)C(=O)N[C@@H](CCCCNc3ccc([N+](=O)[O-])cc3[N+](=O)[O-])C(=O)N[C@H](CCCNC(=N)N)C(N)=O)cc(=O)oc2c1) [Substrate e],cleavage sites by Cath D,Cath D [1],"two minor cleavage sites were identified, one is between the P1 and P1’ sites (-Leu^5-Pro^6-) and a secondary site was found between P3 and P4 positions (-Gly^2-Phe^3-)"
same,"Kcat/Km (catalytic efficiency), Cath E",Cath E,16.7 µM^−1.S^−1
same,"Kcat/Km (catalytic efficiency), Cath D","Cath D [2]; up to 54 nM Cath D, same measurement conditions (50 mM sodium acetate pH 4.0)",NM ^§
same,cleavage by Cath D,"Cath D [2]; up to 54 nM of Cath D, 50 mM sodium acetate pH 4.0",no measurable cleavage
